Experimental data published in ChEMBL document CHEMBL1123005, “1-Azacycloalkyl-1,4-benzodiazepin-2-ones with antianxiety-antidepressant actions” (J Med Chem, 1985).
Active and inactive are the calls of the source. No cut-off for these calls is given here.

What was measured:
[1] = tested on: Rattus norvegicus; assay: Effective dose was evaluated by their anticonflict effect in rats when administered through oral route; assay type: functional
Outline: (§1)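 Wistar rats in groups of 5-8, Geller-Seifter conflict procedure. Rats trained to lever-press for food on a variable-interval 60-s schedule. Oral dosing. A dose counted positive when shocks exceeded 12 or shock ratio exceeded 4 over four consecutive tone periods. ED50 with 95% limits by probit.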

[2] = biological target: GABA-A receptor; anion channel (Rattus norvegicus) (UniProt O09028+P15431+P18506+P18508+P19969+P20236+P23574+P23576+P28471+P28473+P30191+P62813+P63079+P63138+Q91ZM7+Q9ES14); assay: Binding constant was determined by displacing potential to [3H]-diazepam binding in cerebral cortex homogenates of rat; assay type: tissue-based
Outline: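 Wistar rat cerebral cortex homogenate incubated with compound and 2 nM [3H]diazepam at 0 °C for 60 min. Bound label trapped on glass filters and counted by scintillation. Ki = IC50/(1 + L/Kd).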

[3] = tested on: Mus musculus; assay: Effective dose against tetrabenazine induced ptosis in mice administered orally; assay type: functional
Outline: (§2)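 Male DS mice, 20-27 g, groups of five. Compound given po or sc in saline or gum arabic at 0.1 mL/10 g. Tetrabenazine 50 mg/kg sc given 1, 4 or 24 h later. Ptosis scored 1-4 at 1 h after TBZ, with ridit transformation. Dose for 50% prevention by regression.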

[4] = tested on: Mus musculus; assay: Effective dose against tetrabenazine induced ptosis in mice administered subcutaneously; assay type: functional; conditions: sc; outline: as §2
[5] = Acute toxicity was measured in mice after peroral administration (1306-1666); assay type: organism-based; conditions: mouse, in vivo, po
Outline: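 Male DS mice, 20-26 g, given compound orally; mortality checked the day after treatment in groups of 10. LD50 by probit method, or by up-and-down method of Brownlee et al. (n = 5) where estimated.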

[6] = species: Rattus norvegicus; assay: Inhibitory activity against uptake of [3H]norepinephrine into rat brain synaptosomes.; assay type: functional
Outline: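 P2 synaptosomes from male Wistar rat cerebral cortex incubated with [3H]norepinephrine at 37 °C for 20 min, with compound at 5-6 concentrations. Stopped by Krebs-Henseleit dilution and glass-fibre filtration, then scintillation counting. IC50 taken as the concentration giving 50% uptake inhibition.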

[7] = tested on: Mus musculus; assay: Effective dose against pentylenetetrazole intoxicity in mice administered orally; assay type: functional
[8] = tested on: Mus musculus; assay: Effective dose against pentylenetetrazole intoxicity in mice administered subcutaneously; NE = not effective at dose 10 mg/kg; assay type: functional, organism-based; design: dose 10 mg/kg
[9] = tested on: Mus musculus; assay: Effective dose against tetrabenazine induced ptosis in mice administered through subcutaneous route; assay type: functional; conditions: sc; outline: as §2
[10] = tested on: Mus musculus; assay: Effective dose against pentylenetetrazole intoxicity in mice administered subcutaneously at 20 mg/kg; assay type: functional; conditions: sc, route subcutaneous
[11] = tested on: Mus musculus; assay: Effective dose against pentylenetetrazole intoxicity in mice administered through subcutaneous route; assay type: functional; conditions: sc
[12] = tested on: Mus musculus; assay: Effective dose against tetrabenazine induced ptosis in mice administered subcutaneously at 50 mg/kg; assay type: functional; conditions: sc, route subcutaneous; outline: as §2
[13] = tested on: Rattus norvegicus; assay: Percent anticonflict effect in rats when administered through oral route at 16 mg/kg; assay type: functional; outline: as §1
[14] = tested on: Mus musculus; assay: Effective dose against tetrabenazine induced ptosis in mice administered orally.; assay type: functional; conditions: po; outline: as §2
[15] = tested on: Rattus norvegicus; assay: Percent inhibition was evaluated by their anticonflict effect in rats when administered through oral route at 8 mg/kg; assay type: functional; outline: as §1
[16] = Mus musculus, po, read-out: ED50

## O=C1CN=C(c2ccccc2F)c2cc(Cl)ccc2N1C1CCNCC1
[1]
  ED50: 6.51 mg/kg
[2]
  K2: 0.036 µM
[3]
  ED50: 0.67 mg/kg
[3]; [16]
  ED50: 0.76 mg/kg
[4]
  ED50: 0.08 mg/kg
[5]
  LD50: 1480 mg/kg
[6]
  IC50: 0.118 µM
[7]
  ED50: 11.39 mg/kg
[7]; [16]
  ED50: 14.2 mg/kg

## CCOC(=O)N1CCC(N2C(=O)CN=C(c3ccccc3)c3ccccc32)CC1
[8]
  ED50: inactive
[2]
  K2: 2.3 µM
[9]
  ED50: 0.65 mg/kg

## CN1CCC(N2C(=O)CN=C(c3ccccc3)c3cc(Cl)ccc32)CC1
[1]
  ED50: 8.4 mg/kg
[10]
  inhibition in vivo at 20 mg/kg: 50%
[3]
  ED50: 0.74 mg/kg
[3]; [16]
  ED50: 0.58 mg/kg
[4]
  ED50: 0.85 mg/kg
[7]; [16]
  ED50: 29.9 mg/kg

## CN1CCC(N2C(=O)CN=C(c3ccccc3Cl)c3cc(Cl)ccc32)CC1
[2]
  K2: 0.021 µM
[3]; [16]
  ED50: 26.1 mg/kg
[11]
  ED50: 1.69 mg/kg
[6]
  IC50: 39.9 µM
[12]
  inhibition in vivo at 50 mg/kg: 23%
[7]; [16]
  ED50: 3.24 mg/kg

## CN1CCC(N2C(=O)CN=C(c3ccccc3)c3cc(F)ccc32)CC1
[2]
  K2: 2.42 µM
[3]; [16]
  ED50: 1.41 mg/kg
[13]
  inhibition in vivo at 16 mg/kg: 20%
[7]
  ED50: 25.79 mg/kg
[7]; [16]
  ED50: 30 mg/kg

## O=C1CN=C(c2ccccc2F)c2cc(Cl)ccc2N1C1CCNC1 (centres undefined)
[14]
  ED50: 0.4 mg/kg
[2]
  K2: 0.73 µM
[15]
  inhibition in vivo at 8 mg/kg: 60%
[4]
  ED50: 28.9 mg/kg
[7]; [16]
  ED50: 20.1 mg/kg
